Source: PubChem
T cruzi repl: inhibitors of intracellular T. cruzi growth, primary screen, luminescence, NIH3T3 host cells. T. cruzi beta-gal in NIH3T3, 90 h. inhibition, % (test concentration not listed). hit rate 1.4% among 300,000. AID 1885, 2009;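 active = mean inhibition across valid replicates above about 55%, limit read from the data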;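 note: signal also drops with host cell toxicity which is not excluded here; 0% = plate median of DMSO wells and 100% = zero luminescence signal; higher percent means less beta-gal luminescence so fewer parasites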
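Assay system: NIH/3T3 fibroblasts plus reporter T. cruzi. Amount: NIH/3T3 cells, 5,000 per well. Buffer or medium: DMEM, 2% fetal bovine serum. Doses: compound pinned at 50 nL/well, DMSO. Schedule: ≥90 h infection period, 3 h prior cell attachment. Signal: luminescent β-galactosidase signal after 60 min lysis. Read-out: parasite load inhibition, %.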
CSC inhib: cancer stem cell viability inhibitors, primary screen, luminescence; cancer stem cell-like cells viability; inhibition, % at 7.5 µM; hit rate 1.1% among 300,000; in the data active = inhibition above about 75%; tested in HMLE shEcad cells
SKKanGAS inh: S. pyogenes SKKanGAS growth inhibitors in kanamycin, primary screen, streptokinase expression inhibitor project, SKKanGAS strain, BacTiter-Glo luminescence. 6 h. inhibition, % at 7.5 µM. hit rate 1.3% among 300,000;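 active = mean replicate score, as percent of positive control median, at least 50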;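 note: strain carries kanamycin resistance gene driven by streptokinase promoter and grows in 40 µg/ml kanamycin; loss of luminescence reflects streptokinase promoter inhibition or plain growth inhibition; 0% = median of DMSO wells and 100% = positive control at its reference dose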
aSyn UTR inh: MLPCN primary screen, SNCA 5' untranslated region; alpha-synuclein 5'UTR reporter, inhibitor activity; inhibition, % (tested at 7.5 µM); hit rate 0.82% among 300,000; in the data active = inhibition above about 60%;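 note: H4 neuroglioblastoma cells stably carrying SNCA 5'UTR luciferase fusion; 0% = DMSO wells and 100% = positive control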
Mdm2-MdmX inh: inhibitors of human Mdm2-MdmX association, primary screen, cell-based, luminescence, split luciferase, SaOS-2, uHTS. Protein Mdm4 (Homo sapiens) + E3 ubiquitin-protein ligase Mdm2 (Homo sapiens), …. SaOS-2 split-luciferase Mdm2/MdmX complementation. inhibition, % at 8 µM. hit rate 3% among 330,000. AID 485346, 2010;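 active = inhibition of at least 50% at 8 µM in the primary screen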
Mdm2 MdmX conf: Mdm2-MdmX complex disruptors, retested hits, confirmation, luminescence, single concentration | hit rate 55% among 10,000 | shares compounds with Mdm2-MdmX inh | inhibition, % at 8 µM | Mdm2-MdmX binding, luminescent assay; in the data active = inhibition above about 40%
FLuc counter: full-length luciferase signal inhibition, confirmation, counter-screen for Mdm2/MdmX interaction inhibitor project, cell-based, single concentration, SaOS-2; hit rate 77% among 6,200; inhibition, % at 8 µM; shares compounds with Mdm2-MdmX inh; SaOS-2 full-length luciferase counterscreen, luminescence;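 active = mean inhibition at 8 µM reaching about 37%, which flags the compound as non-specific, limit read from the data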;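 note: p53-null SaOS-2 cells with luciferase driven by a doxycycline-inducible promoter; compound on cells about two nights before reading with doxycycline added after day one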
* marks the source's active call; other numbers are inactive results; ? = inconclusive; . = no result given. Most compounds without a hit are left out; they make up all but 5.4% or so of the library.

SMILES	T cruzi repl	CSC inhib	SKKanGAS inh	aSyn UTR inh	Mdm2-MdmX inh	Mdm2 MdmX conf	FLuc counter
CN(C)CCCNS(=O)(=O)c1ccc(N2CCC(c3ccc(Cl)cc3)=N2)cc1	72*	112*	-2	?	100*	100*	2
Cc1cc(C(=O)CCl)c(C)n1CCc1ccc(Cl)cc1	62*	116*	-21	27	93*	69*	31
Cc1cc(C)c2c(c1)/C(=c1/sc3n(c1=O)CN(c1ccccc1)CN=3)C(=O)N2	-8	2	-7	-23	57*	-5	.
O=C(CCc1ccccc1)N/N=C\c1cc2c(cc1Br)OCO2	-2	14	11	-3	27	.	.
O=c1cc(CCl)nc(Cc2c(Cl)cccc2Cl)[nH]1	-3	15	-1	4	36	.	.
O=C(CC1S/C(=N/N=C/C=C/c2ccccc2)NC1=O)Nc1ccc(Cl)c(Cl)c1 (configuration not stated)	7	8	12	-12	63*	12	.
CN(C)/C=C/c1c([N+](=O)[O-])c2ccc(O)cc2n1-c1ccccc1	-27	-8	42	2	61*	68*	54*
O=C(O)c1ccc(N/N=C/c2ccc(-c3ccccc3)cc2)cc1	5	.	28	-78	.	.	.
Cc1nn(Cc2ccc(Cl)c(Cl)c2)c(C)c1NC(=O)c1sc2ccccc2c1Cl	34	-14	25	16	53*	14	.
O=c1c(NCCc2ccccc2)c(-c2ccccc2)c1=O	-2	-4	-1	6	6	.	.
O=C(c1ccccc1F)n1c2c(c3ccccc31)CCCC2	7	51	27	-28	56*	44*	56*
Cc1ccc(S(=O)(=O)c2cnc3cc(C)nn3c2N)cc1	-1	2	1	9	7	.	.
O=[N+]([O-])c1ccc(N=Nc2c(O)[nH]c3ccc(F)cc23)cc1	5	45	14	-82	54*	-44	.
Cc1cccc(Nc2nnc(SCC(=O)NC(=O)Nc3ccc4c(c3)OCCO4)s2)c1	3	18	-13	-95	91*	24	.
O=C(Nc1cnccn1)Nc1cccc(Cl)c1Cl	19	3	1	-22	77*	68*	105*
Cc1ccc(C)c(C(=O)Nc2cc(C)nn2-c2nc(C)cc(C)n2)c1	28	41	48	-19	57*	39	60*
O=c1c2ccccc2nc(CSc2nnnn2-c2ccccc2)n1-c1ccccc1Cl	-3	-15	2	24	68*	43*	64*
N/C(=N\OC(=O)Cc1ccccc1)c1ccccn1	-5	9	0	-77	-13	.	.
COC(=O)c1cc(S(=O)(=O)NCCN2CCN(c3ccccc3F)CC2)c[nH]1	3	-2	-9	1	40	.	.
Clc1nccnc1N/N=C/c1ccc(Br)cc1	-18	31	-2	-106	-75	.	.
N/C(=N\OC(=O)c1ccccc1)c1ccccn1	-15	8	3	18	42	.	.
O=c1cc(Nc2ccc3c(c2)OCCO3)[nH]c(=O)n1C1CCCCC1	-1	-3	0	1	55*	53*	58*
CC[n+]1c(/C=C/N(C)c2ccccc2)n(-c2ccccc2)c2ccc(-c3nc4ccccc4s3)cc21	39	102*	99*	120*	100*	95*	15
CCN1CCN(Cc2ccc(NC(=O)c3ccc(C)c(NC(=O)c4ccnnc4)c3)cc2C(F)(F)F)CC1	-3	7	2	31	33	.	.
CCOC(=O)c1c(C)nc2sc(C(=O)Nc3ccc(OC)cc3)c(N)c2c1-c1ccc(OC)cc1	29	0	37	-58	58*	56*	53*
SMILES	T cruzi repl	CSC inhib	SKKanGAS inh	aSyn UTR inh	Mdm2-MdmX inh	Mdm2 MdmX conf	FLuc counter
Oc1c(C(Nc2nc3ccccc3s2)c2ccco2)ccc2cccnc12 (configuration not stated)	?	120*	107*	66*	61*	85*	42*
CC(=O)Nc1ccc(Nc2nc(-c3sc(NC(C)=O)nc3C)cs2)cc1	-4	2	35	2	58*	23	.
Cc1ccc(NC(CNS(=O)(=O)c2ccc(Cl)cc2)c2ccccc2)cc1 (configuration not stated)	37	-1	43	40	52*	20	.
Cc1cccc(N2CCN(C(=O)c3cn(C)c(=O)c4c3c3ccccc3n4C)CC2)c1C	51	60	11	-7	59*	45*	64*
CCOc1cc(/C=C2\C(=O)N(Cc3ccc(C)cc3)C(C)=C2C(=O)OC)ccc1O	-6	36	3	-5	-1	.	.
COc1ccc(-c2nc(CN3CCN(c4cc(C)nc(C)c4)CC3)c(C)o2)c2ccccc12	36	-12	-2	68*	97*	48*	34
Cc1ccc(O)c(NC(=O)CSc2ccc(Cl)cc2)c1	-5	2	22	-177	26	.	.
COc1cc(OC)c2c(-c3cccc(-c4ccoc4)c3)cc(=O)oc2c1	.	.	.	.	49	.	.
Cc1ccc(S(=O)(=O)N(CC(=O)N2CCN(c3ccc(F)cc3)CC2)C2CCCCC2)cc1	24	10	4	17	14	.	.
CN(C(=O)c1cccc(Br)c1)C1CCS(=O)(=O)C1 (configuration not stated)	-16	-8	0	1	11	.	.
CCOc1ccc(Cl)cc1C1=CC(=O)C[C@H](c2ccc(OC)cc2)C1	.	56	.	.	33	.	.
Cc1cc(C(=O)N/N=C/c2c(C)[nH]n(-c3ccccc3)c2=O)n[nH]1	-13	.	13	21	12	.	.
COc1ccc2nc(C)cc(N/N=C/c3cccc(OC)c3O)c2c1	18	1	12	100*	100*	15	.
Cc1cc(C)c(C#N)c(SCC(=O)c2ccc(Cl)cc2Cl)n1	75*	42	4	28	74*	73*	70*
CCc1nn(CC(=O)NCCC2=CCCCC2)c(=O)c2cc3cc(F)ccc3n12	5	10	-4	-3	50*	12	.
COc1cccc(-c2nn(-c3ccc(C)cc3)cc2C(=O)N2CCc3cc(OC)c(OC)cc3C2)c1	19	59	6	5	58*	67*	86*
Cc1nnc(SCC2=C(C(=O)O)N3C(=O)C(NC(=O)Cc4ccccc4)C3SC2)s1 (configuration not stated)	.	-6	.	.	6	.	.
Cc1cccc(-n2c(CCc3ccccc3)nnc2SCC(=O)c2ccccc2)c1	31	-13	-6	0	-8	.	.
C/C(=N\NC(=O)c1cc(-c2cccs2)nc2ccccc12)c1ccccn1	36	136*	90*	79*	80*	75*	28
